For assay [1], the system named is H3K4me3 at Smc4, Egln1, Ext1 promoters. Put plainly: ChIP Realtime-PCR, H3K4me3 levels at target promoters. It counts as cell-based. As to conditions: doxorubicin treatment, all samples.
Assay [2] relates to H3K4me peptides / ING4 PHD finger. Put plainly: Biotinylated histone peptide pull-down, Western analysis. It counts as binding. As to conditions: individual substitutions, GST-fusion proteins.
Assay [3] has as its system Egln1, Ext1 and Smc4 mRNA. The assay can be described thus: mRNA expression Realtime-PCR. Type of assay: cell-based. As to conditions: HT1080; relative to untreated wild-type cells. The method, boiled down:
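HT1080 cells stably carrying vector, Flag-ING4 or Flag-ING4D213A, with doxorubicin-induced DNA damage. Transcripts measured by real-time PCR with TaqMan gene expression assays. Values are relative change versus untreated wild-type cells; error bars s.e.m.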

Assay [4] has as its system gene promoters in HT1080 cells. Put plainly: ChIP-chip on whole genome promoter tiling arrays. It counts as cell-based. As to conditions: doxorubicin treatment; 292 doxorubicin-induced target promoters.
The subject of a further assay is T47D cells. The assay can be described thus: Soft agar assay, anchorage-independent growth. It counts as cell-based. As to conditions: colonies scored after 21 days, vs control vector. Put shortly:
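T47D cells stably carrying pMSCV-ING4, pMSCV-ING4D213A or empty pMSCV; 55,000 cells plated in […] soft agar growth medium over a 1% agar base layer. Medium refreshed every three days; colonies counted at day 21. Four independent experiments, S.E.M.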

Assay [5] deals with purified polynucleosomes (H3K4me3). The assay can be described thus: Polynucleosome binding, Western analysis. As to conditions: recombinant proteins. The method, boiled down: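 Recombinant ING4 PHD finger proteins, wild type or carrying substitutions in the H3K4me3-binding surface, incubated with purified polynucleosomes. Bound material detected by Western blot with antibodies to the four core histones, H3K4me3 and H3K9me3.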

The next assay deals with HT1080 cells. The assay can be described thus: TUNEL assay of ING4-dependent apoptosis. Type of assay: cell-based. As to conditions: HT1080, 400 ng/ml doxorubicin 20 hours, 48 hours after transfection. The method, boiled down: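 HT1080 cells transfected with the plasmids, then given 400 ng/ml doxorubicin for 20 h, assayed 48 h after transfection. Cells fixed in methanol at −20C for 20 min, TUNEL-stained (TMR red) and mounted with DAPI. TUNEL-positive cells counted from images; s.e.m. from 3 independent fields.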

Another assay deals with H3K4me3. Put plainly: Global H3K4me3 levels, Western analysis of cell lysates. Type of assay: cell-based. As to conditions: demethylase transfection, ± ING4 overexpression. The method, boiled down: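 Cells transfected with Rbp2 or Plu-1 demethylase, with or without ING4 overexpression. Whole-cell lysates probed by Western blot for H3K4me3. Four independent experiments, error bars S.E.M.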

Where no end group is shown, it is not given here.

For `COc1cccc2c1C(=O)c1c(O)c3c(c(O)c1C2=O)C[C@@](O)(C(=O)CO)C[C@@H]3O[C@H]1C[C@H](N)[C@H](O)[C@H](C)O1` [doxorubicin], the “H3K4me3 levels at Smc4, Egln1 and Ext1 promoters” value in assay [1] is listed as “modestly induced”. In the case of “D213A: ING4PHD with substitution D213A (EPTYCLCHQVSYGEMIGCANPDCSIEWFHFACVGLTTKPRGKWFCPR; cysteine pairing not given here; also: GST fusion, end not given here)”, in assay [2], the “binding of ING4PHD mutants to H3K4me peptides in pull-down” value (shortened to “binding of ING4PHD mutants”) was “abrogated binding of the ING4PHD to the H3K4me peptides”.

Turning to “ING4D213A: ING4 with a point mutation that abrogates H3K4me3 binding”, the “baseline smc4 expression” value in assay [3] was “inhibits baseline expression”. In addition, the “average occupancy on DNA damage-dependent promoters” value in assay [4] is recorded as “largely absent compared to the wild-type protein”. Further, in the assay with T47D cells, the “growth in soft agar” value was “failed to inhibit soft agar growth”. As for “ING4PHD: recombinant ING4 PHD finger, aa 195–241 (EPTYCLCHQVSYGEMIGCDNPDCSIEWFHFACVGLTTKPRGKWFCPR; cysteine pairing not given here; also: GST fusion, end not given here)”, in assay [5], the “interaction with H3K4me3 in nucleosomes” value was “occurs in the context of nucleosomes”. For PLU-1: H3K4me3-demethylase, the ING4-dependent apoptosis result with HT1080 cells is “abrogated ING4-dependent apoptosis”. Besides, the “total H3K4me3 levels” value in the assay on H3K4me3 is recorded as “decreased total H3K4me3 levels”.

In the case of RBP2: H3K4me3-demethylase, the ING4-dependent apoptosis entry with HT1080 cells was “abrogated ING4-dependent apoptosis”. Also, the “total H3K4me3 levels” value with H3K4me3 is on record as “decreased total H3K4me3 levels”. For “W221A: ING4PHD with substitution W221A (EPTYCLCHQVSYGEMIGCDNPDCSIEAFHFACVGLTTKPRGKWFCPR; cysteine pairing not given here; also: GST fusion, end not given here)”, the “binding of ING4PHD mutants” value in assay [2] is listed as “abrogated binding of the ING4PHD to the H3K4me peptides”. With “Y198A: ING4PHD with substitution Y198A (EPTACLCHQVSYGEMIGCDNPDCSIEWFHFACVGLTTKPRGKWFCPR; cysteine pairing not given here; also: GST fusion, end not given here)”, in assay [2], the “binding of ING4PHD mutants” value is “abrogated binding of the ING4PHD to the H3K4me peptides”.

The record behind these values is article PMC2650391 (Molecular cell, 2009).
